Data: ChEMBL document CHEMBL3244289, “Synthesis and antibacterial activity of 2'-substituted chelocardin analogues” (1979)
The source made the active and inactive calls. No cut-off for these calls is given here.

Experiments:
Proteus vulgaris = assay: Antibacterial activity against Proteus vulgaris by two-fold agar dilution method; assay type: functional
Summary of the method: (§1)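 MIC determined by twofold serial dilution in brain-heart infusion agar. Values are reported in µg/mL.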

Salmonella typhi = assay: Antibacterial activity against Salmonella typhi by two-fold agar dilution method; assay type: functional, Salmonella enterica subsp. enterica serovar Typhi; conditions: Salmonella enterica
Summary of the method: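 MIC in µg/mL by twofold serial agar dilution on brain-heart infusion agar.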

Proteus mirabilis [1] = assay: Antibacterial activity against Proteus mirabilis infected in po dosed mouse assessed as protection against bacterial infection; assay type: functional
Summary of the method: (§2)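 Mice were challenged intraperitoneally with Proteus mirabilis, and compound was given by the line's route (oral or subcutaneous). The CD50 is the total dose in mg/kg that protects 50% of challenged mice.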

Pseudomonas aeruginosa = assay: Antibacterial activity against Pseudomonas aeruginosa by two-fold agar dilution method; assay type: functional, organism-based; summary of the method: as §1
Proteus mirabilis [2] = assay: Antibacterial activity against Proteus mirabilis infected in sc dosed mouse assessed as protection against bacterial infection; assay type: functional; summary of the method: as §2
Streptococcus pyogenes = assay: Antibacterial activity against Streptococcus pyogenes C-203 by two-fold agar dilution method; assay type: functional; summary of the method: as §1
Enterococcus = assay: Antibacterial activity against Enterococcus 89 by two-fold agar dilution method; assay type: functional; summary of the method: as §1
Proteus mirabilis [3] = assay: Antibacterial activity against Proteus mirabilis by two-fold agar dilution method; assay type: functional; summary of the method: as §1
Klebsiella pneumoniae = assay: Antibacterial activity against Klebsiella pneumoniae 8045 by two-fold agar dilution method; assay type: functional; summary of the method: as §1
Staphylococcus aureus [4] = assay: Antibacterial activity against Staphylococcus aureus Smith by two-fold agar dilution method; assay type: functional; summary of the method: as §1
Staphylococcus aureus [5] = assay: Antibacterial activity against Staphylococcus aureus 45 by two-fold agar dilution method; assay type: functional; summary of the method: as §1
Escherichia coli = assay: Antibacterial activity against Escherichia coli Juhl by two-fold agar dilution method; assay type: functional; summary of the method: as §1
Pasteurella multocida = assay: Antibacterial activity against Pasteurella multocida 10544 by two-fold agar dilution method; assay type: functional; summary of the method: as §1

| SMILES | MIC (Proteus vulgaris) [mg/L] | MIC (Salmonella typhi) [mg/L] | CD50 (Proteus mirabilis [1]) [mg/kg] | Activity (Pseudomonas aeruginosa) | CD50 (Proteus mirabilis [2]) [mg/kg] | MIC (Streptococcus pyogenes) [mg/L] | MIC (Enterococcus) [mg/L] | MIC (Proteus mirabilis [3]) [mg/L] | MIC (Klebsiella pneumoniae) [mg/L] | MIC (Staphylococcus aureus [4]) [mg/L] | MIC (Staphylococcus aureus [5]) [mg/L] | MIC (Escherichia coli) [mg/L] | MIC (Pasteurella multocida) [mg/L] |
| --- | --- | --- | --- | --- | --- | --- | --- | --- | --- | --- | --- | --- | --- |
| C/C(=N\c1ccc(S(N)(=O)=O)cc1)C1=C(O)[C@H](N)[C@@H]2Cc3c(c(O)c4c(O)c(C)ccc4c3C)C(=O)[C@]2(O)C1=O.Cl | 1.56 | 0.7 | <25 | inactive | 6.25 | 3.1 | 6.2 | 3.1 | 1.56 | 3.1 | 6.2 | 6.2 | 0.2 |
| CC(=O)C1=C(O)[C@H](N)[C@@H]2Cc3c(c(O)c4c(O)c(C)ccc4c3C)C(=O)[C@]2(O)C1=O.Cl [CETOCYCLINE HYDROCHLORIDE] | 1.56 | 1.5 | 200 | inactive | 12.5 | 3.1 | 6.2 | 1.56 | 3.1 | 3.1 | 6.2 | 6.2 | 0.39 |
| C/C(=N\N1CCN(CCO)CC1)C1=C(O)[C@H](N)[C@@H]2Cc3c(c(O)c4c(O)c(C)ccc4c3C)C(=O)[C@]2(O)C1=O.Cl | 3.1 | 1.56 | 100 | inactive | 25 | 3.1 | 6.2 | 3.1 | 1.56 | 6.2 | 12.5 | 6.2 | 0.39 |
| CC(=O)N/N=C(\C)C1=C(O)[C@H](N)[C@@H]2Cc3c(c(O)c4c(O)c(C)ccc4c3C)C(=O)[C@]2(O)C1=O.Cl | 6.2 | 6.2 | 50 | inactive | 25 | 6.2 | 12.5 | 6.2 | 6.2 | 12.5 | 12.5 | 12.5 | 0.78 |
| C/C(=N\NC(=N)N)C1=C(O)[C@H](N)[C@@H]2Cc3c(c(O)c4c(O)c(C)ccc4c3C)C(=O)[C@]2(O)C1=O.Cl | 12.5 | 25 | 100 | inactive | 12.5 | 25 | 50 | 12.5 | 12.5 | 50 | 50 | 25 | 3.1 |
| CC(=O)NS(=O)(=O)c1ccc(/N=C(\C)C2=C(O)[C@H](N)[C@@H]3Cc4c(c(O)c5c(O)c(C)ccc5c4C)C(=O)[C@]3(O)C2=O)cc1.Cl | 3.1 | 1.5 | 100 | inactive | 6.25 | 3.1 | 12.5 | 6.2 | 1.56 | 3.1 | 6.2 | 6.2 | 0.78 |
| C/C(=N\NCCN(C)C)C1=C(O)[C@H](N)[C@@H]2Cc3c(c(O)c4c(O)c(C)ccc4c3C)C(=O)[C@]2(O)C1=O.Cl | 25 | 25 |  | inactive |  | 50 | 100 | 25 | 25 | 50 | 50 | 50 | 3.1 |
| C=CCNC(=O)N/N=C(\C)C1=C(O)[C@H](N)[C@@H]2Cc3c(c(O)c4c(O)c(C)ccc4c3C)C(=O)[C@]2(O)C1=O.Cl | 12.5 | 12.5 |  | inactive |  | 12.5 | 50 | 6.2 | 6.2 | 25 | 25 | 25 | 0.78 |
| CCCNC(=O)N/N=C(\C)C1=C(O)[C@H](N)[C@@H]2Cc3c(c(O)c4c(O)c(C)ccc4c3C)C(=O)[C@]2(O)C1=O.Cl | 6.2 | 6.2 |  | inactive |  | 12.5 | 50 | 6.2 | 6.2 | 25 | 25 | 25 | 0.78 |
| C/C(=N\c1ccc(C(=O)O)cc1)C1=C(O)[C@H](N)[C@@H]2Cc3c(c(O)c4c(O)c(C)ccc4c3C)C(=O)[C@]2(O)C1=O.Cl | 1.56 | 1.5 |  | inactive |  | 3.1 | 6.2 | 3.1 | 1.56 | 3.1 | 6.2 | 6.2 | 0.39 |
| C/C(=N\N1CCN(C)CC1)C1=C(O)[C@H](N)[C@@H]2Cc3c(c(O)c4c(O)c(C)ccc4c3C)C(=O)[C@]2(O)C1=O.Cl | 6.2 | 3.1 | 25 | inactive | 12.5 | 3.1 | 12.5 | 6.2 | 3.1 | 6.2 | 6.2 | 6.2 | 0.78 |
| C/C(=N\c1ccccc1)C1=C(O)[C@H](N)[C@@H]2Cc3c(c(O)c4c(O)c(C)ccc4c3C)C(=O)[C@]2(O)C1=O.Cl | 6.2 | 6.2 |  | inactive |  | 12.5 | 25 | 6.2 | 12.5 | 12.5 | 12.5 | 25 | 1.56 |
| C/C(=N\NC(=O)Nc1ccccc1Cl)C1=C(O)[C@H](N)[C@@H]2Cc3c(c(O)c4c(O)c(C)ccc4c3C)C(=O)[C@]2(O)C1=O.Cl | 50 | 50 |  | inactive |  | 25 | 100 | 50 | 50 | 50 | 100 | 100 | 6.2 |
| C/C(=N\NC(N)=O)C1=C(O)[C@H](N)[C@@H]2Cc3c(c(O)c4c(O)c(C)ccc4c3C)C(=O)[C@]2(O)C1=O.Cl | 12.5 | 6.2 |  | inactive |  | 25 | 50 | 25 | 12.5 | 25 | 25 | 25 | 1.56 |
